# What was measured:
# Assay type in all cases: functional
# [1] = tested on: Mycobacterium kansasii; assay: Antimycobacterial activity against multi-drug resistant Mycobacterium kansasii clinical isolate CNCTC 6509/96 assessed as bacterial growth inhibition incubated for 21 days by two-fold serial dilution method; conditions: CNCTC 6509/96, 504 h, time 21 day
# How it was run: (§1)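 M. kansasii clinical isolate 6509/96 (stock dilution 10−4) in Šula's semisynthetic liquid medium; two-fold serial dilutions 1000 to 1 μM, DMSO final 1.0% v/v; final load 1.5 × 10^5 CFU mL−1; MIC read visually as complete growth inhibition at 7, 14 and 21 days.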
# [2] = tested on: Mycobacterium tuberculosis; assay: Antimycobacterial activity against multidrug sensitive Mycobacterium tuberculosis H37Rv CNCTC 331/88 assessed as bacterial growth inhibition incubated for 14 days by two-fold serial dilution method; conditions: H37Rv CNCTC 331/88, 336 h, time 14 day
# [3] = tested on: Mycobacterium kansasii; assay: Antimycobacterial activity against INH/RIF/rifabutin/OFX/EMB Mycobacterium kansasii CNCTC 6509/96 clinical isolate assessed as bacterial growth inhibition incubated for 7 days by two-fold serial dilution method; conditions: CNCTC 6509/96, 168 h, time 7 day
# How it was run: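 Šula's liquid semisynthetic medium; M. kansasii clinical isolate 6509/96 used at stock dilution 10−4, final ~1.5 × 10^5 CFU mL−1. Two-fold dilutions ran 1000–1 μM with final DMSO 1.0% (v/v). MIC was read visually as complete growth inhibition after 7, 14 and 21 days.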
# [4] = tested on: Mycobacterium tuberculosis; assay: Antimycobacterial activity against Mycobacterium tuberculosis H37Rv CNCTC 331/88 assessed as bacterial growth inhibition incubated for 21 days by two fold serial dilution method; conditions: H37Rv CNCTC 331/88, 504 h, time 21 day
# [5] = tested on: Mycobacterium avium; assay: Antimycobacterial activity against INH/RIF/rifabutin/OFX/EMB resistant Mycobacterium avium CNCTC 330/88 assessed as bacterial growth inhibition incubated for 14 days by two-fold serial dilution method; conditions: CNCTC 330/88, 336 h, time 14 day
# How it was run: (§2)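 M. avium CNCTC 330/88 (stock suspension dilution 10−5) grown in Šula's semisynthetic liquid medium; two-fold serial dilutions 1000 to 1 μM from DMSO stocks (final DMSO 1.0% v/v); final load 1.5 × 10^5 CFU mL−1; MIC read visually as lowest concentration giving complete growth inhibition after 14 and 21 days.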
# [6] = tested on: Mycobacterium avium; assay: Antimycobacterial activity against INH/RIF/rifabutin/OFX/EMB resistant Mycobacterium avium CNCTC 330/88 assessed as bacterial growth inhibition incubated for 21 days by two-fold serial dilution method; conditions: CNCTC 330/88, 504 h, time 21 day; how it was run: as §2
# [7] = tested on: Mycobacterium kansasii; assay: Antimycobacterial activity against multi-drug resistant Mycobacterium kansasii CNCTC 6509/96 clinical isolate assessed as bacterial growth inhibition incubated for 14 days by two-fold serial dilution method; conditions: CNCTC 6509/96, 336 h, time 14 day; how it was run: as §1
# [8] = tested on: Pichia kudriavzevii; assay: Antifungal activity against Candida krusei CCM 8271 measured after 24 to 48 hrs by microdilution broth method; conditions: time 24-48 hrs
# How it was run: (§3)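 Yeast broth microdilution per EUCAST, slightly modified. Medium was RPMI-1640 with 2% glucose, MOPS-buffered to pH 7.0. Compounds were tested at 0.98–500 μM with final DMSO ≤1.0% (v/v). Inoculum came from 18–24 h cultures, final ~1–5 × 10^5 CFU mL−1. Plates were incubated statically, dark and humidified, at 35 ± 2 °C. MIC was read visually at 24 and 48 h (no visible growth).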
# [9] = tested on: Candida albicans; assay: Antifungal activity against Candida albicans ATCC 24443 measured after 24 to 48 hrs by microdilution broth method; conditions: time 24-48 hrs; how it was run: as §3
# [10] = tested on: Trichophyton interdigitale; assay: Antifungal activity against Trichophyton interdigitale CCM 8377 measured after 24 to 48 hrs by microdilution broth method; conditions: time 24-48 hrs
# [11] = tested on: Lichtheimia corymbifera; assay: Antifungal activity against Lichtheimia corymbifera CCM 8077 measured after 24 to 48 hrs by microdilution broth method; conditions: time 24-48 hrs
# How it was run: (§4)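 Filamentous fungi tested by broth microdilution per EUCAST with minor changes. Compounds were tested at 0.98–500 μM with final DMSO ≤1.0% (v/v). Plates were incubated statically, dark and humidified, at 35 ± 2 °C for 24 and 48 h. MIC was the lowest concentration showing no visible growth.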
# [12] = tested on: Candida parapsilosis; assay: Antifungal activity against Candida parapsilosis CCM 8260 measured after 24 to 48 hrs by microdilution broth method; conditions: Lodderomyces parapsilosis, time 24-48 hrs; how it was run: as §3
# [13] = tested on: Trichophyton interdigitale; assay: Antifungal activity against Trichophyton interdigitale ATCC 9533 measured after 24 to 48 hrs by microdilution broth method; conditions: time 24-48 hrs
# [14] = tested on: Candida albicans; assay: Antifungal activity against Candida albicans CCM 8320 measured after 24 to 48 hrs by microdilution broth method; conditions: time 24-48 hrs; how it was run: as §3
# [15] = tested on: Candida parapsilosis; assay: Antifungal activity against Candida parapsilosis ATCC 22019 measured after 24 to 48 hrs by microdilution broth method; conditions: Lodderomyces parapsilosis, time 24-48 hrs; how it was run: as §3
# [16] = tested on: Aspergillus fumigatus; assay: Antifungal activity against Aspergillus fumigatus ATCC 204305 measured after 24 to 48 hrs by microdilution broth method; conditions: time 24-48 hrs; how it was run: as §4
# [17] = tested on: Aspergillus flavus; assay: Antifungal activity against Aspergillus flavus CCM 8363 measured after 24 to 48 hrs by microdilution broth method; conditions: time 24-48 hrs; how it was run: as §4
# [18] = tested on: Candida tropicalis; assay: Antifungal activity against Candida tropicalis CCM 8264 measured after 24 to 48 hrs by microdilution broth method; conditions: time 24-48 hrs; how it was run: as §3
# [19] = tested on: Candida tropicalis; assay: Antifungal activity against Candida tropicalis ATCC 750 measured after 24 to 48 hrs by microdilution broth method; conditions: time 24-48 hrs; how it was run: as §3
# [20] = tested on: Pichia kudriavzevii; assay: Antifungal activity against Candida krusei ATCC 6258 measured after 24 to 48 hrs by microdilution broth method; conditions: time 24-48 hrs; how it was run: as §3
SMILES,MIC [1] [µM],MIC [2] [µM],MIC [3] [µM],MIC [4] [µM],MIC [5] [µM],MIC [6] [µM],MIC [7] [µM],MIC [8] [µM],MIC [9] [µM],MIC [10] [µM],MIC [11] [µM],MIC [12] [µM],MIC [13] [µM],MIC [14] [µM],MIC [15] [µM],MIC [16] [µM],MIC [17] [µM],MIC [18] [µM],MIC [19] [µM],MIC [20] [µM]
O=C(/C=N/NC(=O)c1ccncc1)Nc1ccc(S(=O)(=O)Nc2nccs2)cc1,8,2,8,4,250,500,8,–,–,–,–,–,–,–,–,–,–,–,–,–
Nc1ccc(S(=O)(=O)Nc2ccc(Oc3ccc(Cl)cc3)c(Cl)c2)cc1,125,125,125,125,125,125,125,–,–,–,–,–,–,–,–,–,–,–,–,–
C/C(=N\NC(=O)c1ccncc1)C(=O)Nc1ccc(S(N)(=O)=O)cc1,64,2,32,2,≥ 1000,≥ 1000,64,> 500,> 500,> 500,> 500,> 500,> 500,> 500,> 500,> 500,> 500,> 500,> 500,> 500
C/C(=N\NC(=O)c1ccncc1)C(=O)Nc1ccc(NC(=O)/C(C)=N/NC(=O)c2ccncc2)cc1,250,64,250,64,250,250,250,–,–,–,–,–,–,–,–,–,–,–,–,–
C/C(=N\NC(=O)c1ccncc1)C(=O)Nc1ccc(S(=O)(=O)Nc2nccs2)cc1,16,1,16,1,≥ 1000,≥ 1000,16,> 500,> 500,> 500,> 500,> 500,> 500,> 500,> 500,> 500,> 500,> 500,> 500,> 500
Nc1ccc(S(=O)(=O)Nc2ccccc2Oc2ccccc2)cc1,500,250,500,250,500,1000,500,–,–,–,–,–,–,–,–,–,–,–,–,–
C/C(=N\NC(=O)c1ccncc1)C(=O)Nc1ccc(S(=O)(=O)Nc2ncccn2)cc1,64,2,32,2,1000,≥ 1000,64,> 500,> 500,> 500,> 500,> 500,> 500,> 500,> 500,> 500,> 500,> 500,> 500,> 500
Nc1ccc(S(=O)(=O)Nc2ccc(Sc3ccc([N+](=O)[O-])cc3)cc2)cc1,≥ 1000,125,8,≥ 1000,≥ 1000,≥ 1000,≥ 1000,–,–,–,–,–,–,–,–,–,–,–,–,–
O=C(O)/C=N/NC(=O)c1ccncc1,8,0.25,4,0.5,250,> 250,4,–,–,–,–,–,–,–,–,–,–,–,–,–
C/C(=N\NC(=O)c1ccncc1)C(=O)Nc1ccc(S(=O)(=O)Nc2nc(C)cc(C)n2)cc1,32,1,16,1,500,500,32,> 500,> 500,> 500,> 500,> 500,> 500,> 500,> 500,> 500,> 500,> 500,> 500,> 500
C/C(=N\NC(=O)c1ccncc1)C(=O)O [PYRUVIC ACID ISONIAZID],16,1,8,1,500,> 1000,16,–,–,–,–,–,–,–,–,–,–,–,–,–
